Drawing on ChEMBL document CHEMBL4680084, “New β-Lactam Derivatives Modulate Cell Adhesion and Signaling Mediated by RGD-Binding and Leukocyte Integrins” (J Med Chem, 2016), this text covers EC50, IC50 and Activity for 1 compound.

Data set [1] addresses T1, Integrin alpha-V/beta-5 (Homo sapiens, UniProt P06756+P18084). Briefly: Agonist activity at alphaVbeta5 in human MCF7 cells assessed as increase in cell adhesion to fibrinogen pre-incubated for 30 mins before fibrinogen and further incubated for 1 hr by nitrophenyl-N-acetyl-beta-D-glucosaminide substrate based chromogenic assay. Put shortly:
(§1)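 Compound or methanol vehicle pre-incubated with cells for 30 min at room temperature. Cells then plated on wells coated overnight at 4 °C with fibronectin 10 µg/mL (SK-MEL-24, K562, HT-29) or fibrinogen 10 µg/mL (MCF7, HEL). Seeding was 50,000 cells/well, or 100000 for HEL. Adhesion ran 1 h at room temperature. Wells washed with 1% BSA/PBS. Adherent cells read by hexosaminidase substrate, absorbance 405 nm. Quadruplicate, at least three repeats.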

In data set [2] the target is T2, Integrin alpha-V/beta-6 (Homo sapiens, UniProt P06756+P18564). In words: Antagonist activity at alphaVbeta6 in human HT-29 cells assessed as reduction in cell adhesion to fibronectin pre-incubated for 30 mins before fibronectin and further incubated for 1 hr by nitrophenyl-N-acetyl-beta-D-glucosaminide substrate based chromogenic assay. Summed up: (§2)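 Compound or methanol vehicle pre-incubated with cells for 30 min at room temperature. Cells then plated on wells coated overnight at 4 °C with fibronectin 10 µg/mL (SK-MEL-24, K562, HT-29) or fibrinogen 10 µg/mL (MCF7, HEL). Seeding was 50,000 cells/well, or 100000 for HEL. Adhesion ran 1 h at room temperature. Wells washed with 1% BSA/PBS. Quadruplicate, at least three repeats.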
T2 sequence (P06756 31-889 limits assumed): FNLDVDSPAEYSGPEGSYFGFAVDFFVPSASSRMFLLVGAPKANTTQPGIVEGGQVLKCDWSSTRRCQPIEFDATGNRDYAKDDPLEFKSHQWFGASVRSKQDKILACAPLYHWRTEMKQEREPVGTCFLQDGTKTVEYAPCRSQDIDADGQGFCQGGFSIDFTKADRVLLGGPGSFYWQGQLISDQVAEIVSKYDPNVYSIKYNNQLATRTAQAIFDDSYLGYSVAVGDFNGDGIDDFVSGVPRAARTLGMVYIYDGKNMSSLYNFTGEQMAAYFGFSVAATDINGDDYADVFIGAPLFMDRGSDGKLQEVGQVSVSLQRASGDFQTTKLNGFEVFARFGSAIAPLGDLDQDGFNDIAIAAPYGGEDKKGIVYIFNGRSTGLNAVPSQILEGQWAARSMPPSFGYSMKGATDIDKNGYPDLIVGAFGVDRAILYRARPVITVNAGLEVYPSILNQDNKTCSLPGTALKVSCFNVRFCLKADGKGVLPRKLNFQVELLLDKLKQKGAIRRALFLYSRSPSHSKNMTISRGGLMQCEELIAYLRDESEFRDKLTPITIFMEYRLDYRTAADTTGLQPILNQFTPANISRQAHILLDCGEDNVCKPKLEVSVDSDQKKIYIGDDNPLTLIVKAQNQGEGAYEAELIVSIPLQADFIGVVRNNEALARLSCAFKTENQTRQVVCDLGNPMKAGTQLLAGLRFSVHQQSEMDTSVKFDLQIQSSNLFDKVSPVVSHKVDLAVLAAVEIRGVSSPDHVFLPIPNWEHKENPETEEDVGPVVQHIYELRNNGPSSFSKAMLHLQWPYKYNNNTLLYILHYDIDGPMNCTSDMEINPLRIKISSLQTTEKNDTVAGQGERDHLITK
T2 sequence (P06756 891-1048 limits assumed): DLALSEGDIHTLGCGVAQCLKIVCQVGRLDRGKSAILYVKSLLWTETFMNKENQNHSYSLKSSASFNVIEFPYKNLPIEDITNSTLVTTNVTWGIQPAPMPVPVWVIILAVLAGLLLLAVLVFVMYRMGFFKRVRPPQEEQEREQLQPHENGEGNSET
T2 sequence (P18564 22-788 limits assumed): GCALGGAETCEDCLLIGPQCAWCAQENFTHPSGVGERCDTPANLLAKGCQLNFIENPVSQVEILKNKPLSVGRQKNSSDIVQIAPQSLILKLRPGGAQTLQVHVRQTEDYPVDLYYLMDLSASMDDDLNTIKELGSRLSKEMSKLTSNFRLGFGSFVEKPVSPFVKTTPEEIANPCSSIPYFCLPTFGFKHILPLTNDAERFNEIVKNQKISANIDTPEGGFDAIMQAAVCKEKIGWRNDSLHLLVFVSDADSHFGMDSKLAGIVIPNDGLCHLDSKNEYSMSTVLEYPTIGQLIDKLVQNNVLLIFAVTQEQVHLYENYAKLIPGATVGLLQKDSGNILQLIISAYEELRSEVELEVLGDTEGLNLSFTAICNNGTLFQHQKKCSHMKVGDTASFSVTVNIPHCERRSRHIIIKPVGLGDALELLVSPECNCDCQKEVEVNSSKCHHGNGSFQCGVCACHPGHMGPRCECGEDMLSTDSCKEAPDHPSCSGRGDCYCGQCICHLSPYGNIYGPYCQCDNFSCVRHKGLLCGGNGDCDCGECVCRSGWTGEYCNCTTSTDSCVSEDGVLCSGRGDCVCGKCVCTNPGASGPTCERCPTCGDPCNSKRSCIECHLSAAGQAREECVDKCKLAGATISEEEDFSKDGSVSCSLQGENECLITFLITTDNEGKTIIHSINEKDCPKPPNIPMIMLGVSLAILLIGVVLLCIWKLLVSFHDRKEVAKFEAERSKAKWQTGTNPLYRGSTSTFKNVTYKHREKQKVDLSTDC

In data set [3] the target is T3, Integrin alpha-5/beta-1 (Homo sapiens, UniProt P05556+P08648). Briefly: Agonist activity at alpha5beta1 in human K562 cells assessed as increase in cell adhesion to fibronectin pre-incubated for 30 mins before fibronectin and further incubated for 1 hr by nitrophenyl-N-acetyl-beta-D-glucosaminide substrate based chromogenic assay. Summed up:
as §1

The target in data set [4] is T4, Integrin alpha-4/beta-1 (Homo sapiens, UniProt P05556+P13612). Briefly: Agonist activity at alpha4beta1 in human Jurkat E6.1 cells assessed as increase in cell adhesion to VCAM1 pre-incubated for 30 mins before VCAM1 and further incubated for 30 mins by […]. The data set is classed as cell-based. Put shortly:
(§3)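 Jurkat E6.1 cells labelled with CellTracker green CMFDA (12.5 µM, 30 min, 37 °C), washed, then pre-incubated 30 min at 37 °C with compound or methanol. Plated at 500,000/well on VCAM-1 (α4β1) or ICAM-1 (αLβ2) coated wells (5 µg/mL) for 30 min at 37 °C. Cells lysed in 0.5% Triton X-100; fluorescence read Ex485/Em535. Quadruplicate, at least three repeats.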

Data set [5] deals with T5, Integrin alpha-L/beta-2 (LFA-1) (Homo sapiens, UniProt P05107+P20701). In words: Agonist activity at alphaLbeta2 in human Jurkat E6.1 cells assessed as increase in cell adhesion to ICAM1 pre-incubated for 30 mins before ICAM1 and further incubated for 30 mins by […]. The data set is classed as cell-based. Put shortly: as §3
In data set [6] the target is T5, Integrin alpha-L/beta-2 (LFA-1). Briefly: Antagonist activity at alphaLbeta2 in human Jurkat E6.1 cells assessed as reduction in cell adhesion to ICAM1 pre-incubated for 30 mins before ICAM1 and further incubated for 30 mins by […]. It is filed as cell-based. Summed up: as §3
The target of data set [7] is T6, Integrin alpha-V/beta-3 (Homo sapiens, UniProt P05106+P06756). In words: Agonist activity at alphaVbeta3 in human SK-MEL-24 cells assessed as increase in cell adhesion to fibronectin at 10 to 10000 nM pre-incubated for 30 mins before fibronectin and further incubated for 1 hr by nitrophenyl-N-acetyl-beta-D-glucosaminide substrate based chromogenic assay. The following applies: filed as agonist, dose 10-10000 nM, time 90.0 min. Put shortly:
(§4)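 SK-MEL-24 cells pre-incubated 30 min at room temperature with compound (1×10^-10–1×10^-4 M) or methanol, then plated at 50,000/well on fibronectin (10 µg/mL) coated wells for 1 h at room temperature. Adherent cells quantified by 4-nitrophenyl-N-acetyl-glucosaminide hydrolysis, absorbance 405 nm. Quadruplicate, at least three repeats; IC50/EC50 derived.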

Data set [8] concerns the target T1, Integrin alpha-V/beta-5. In words: Antagonist activity at alphaVbeta5 in human MCF7 cells assessed as reduction in cell adhesion to fibrinogen pre-incubated for 30 mins before fibrinogen and further incubated for 1 hr by nitrophenyl-N-acetyl-beta-D-glucosaminide substrate based chromogenic assay. Put shortly: as §2
The subject of data set [9] is HEL. In words: Toxicity in human HEL cells assessed as induction of cell necrosis and/or apoptosis incubated for 3 hrs by annexin V-PE and 7-AAD staining based by flow cytometry. Put shortly: (§5)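 After 3 h incubation, cells resuspended in complete medium and stained with annexin V-PE/7-AAD reagent for 20 min at room temperature in the dark. Flow cytometry sorted cells into viable, early apoptotic and late apoptotic/necrotic populations.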

Data set [10] concerns the target T7, Integrin alpha-IIb/beta-3 (Homo sapiens, UniProt P05106+P08514). Briefly: Antagonist activity at alpha2bbeta3 in human HEL cells assessed as reduction in cell adhesion to fibrinogen pre-incubated for 30 mins before fibrinogen and further incubated for 1 hr by nitrophenyl-N-acetyl-beta-D-glucosaminide substrate based chromogenic assay. Summed up: as §2
For data set [11], the target named is T3, Integrin alpha-5/beta-1. In words: Antagonist activity at alpha5beta1 in human K562 cells assessed as reduction in cell adhesion to fibronectin pre-incubated for 30 mins before fibronectin and further incubated for 1 hr by nitrophenyl-N-acetyl-beta-D-glucosaminide substrate based chromogenic assay. Put shortly:
as §1

Data set [12] has as its system K562. Briefly: Toxicity in human K562 cells assessed as induction of cell necrosis and/or apoptosis incubated for 3 hrs by annexin V-PE and 7-AAD staining based by flow cytometry. The following applies: k562, 3 h. Put shortly:
as §5

For data set [13], the target named is T6, Integrin alpha-V/beta-3. Briefly: Antagonist activity at alphaVbeta3 in human SK-MEL-24 cells assessed as reduction in cell adhesion to fibronectin at 10 to 10000 nM pre-incubated for 30 mins before fibronectin and further incubated for 1 hr by nitrophenyl-N-acetyl-beta-D-glucosaminide substrate based chromogenic assay. The following applies: filed as antagonist, dose 10-10000 nM, time 90.0 min. Put shortly: as §4

For data set [14], the system named is MCF7. In words: Toxicity in human MCF7 cells assessed as induction of cell necrosis and/or apoptosis incubated for 3 hrs by annexin V-PE and 7-AAD staining based by flow cytometry. The following applies: mcf7, 3 h. Summed up:
as §5

Data set [15] has as its target T2, Integrin alpha-V/beta-6. Briefly: Agonist activity at alphaVbeta6 in human HT-29 cells assessed as increase in cell adhesion to fibronectin pre-incubated for 30 mins before fibronectin and further incubated for 1 hr by nitrophenyl-N-acetyl-beta-D-glucosaminide substrate based chromogenic assay. Summed up:
as §1

The test system of data set [16] is SK-MEL-24. In words: Toxicity in human SK-MEL-24 cells assessed as induction of cell necrosis and/or apoptosis incubated for 3 hrs by annexin V-PE and 7-AAD staining based by flow cytometry. The following applies: sk-mel-24, 3 h. Put shortly: as §5
Data set [17] relates to HT-29. Briefly: Toxicity in human HT-29 cells assessed as induction of cell necrosis and/or apoptosis incubated for 3 hrs by annexin V-PE and 7-AAD staining based by flow cytometry. The following applies: ht-29, 3 h. Put shortly:
as §5

The target of data set [18] is T4, Integrin alpha-4/beta-1. Briefly: Antagonist activity at alpha4beta1 in human Jurkat E6.1 cells assessed as reduction in cell adhesion to VCAM1 pre-incubated for 30 mins before VCAM1 and further incubated for 30 mins by […]. It is filed as cell-based.
For data set [19], the target named is T7, Integrin alpha-IIb/beta-3. Briefly: Agonist activity at alpha2bbeta3 in human HEL cells assessed as increase in cell adhesion to fibrinogen pre-incubated for 30 mins before fibrinogen and further incubated for 1 hr by nitrophenyl-N-acetyl-beta-D-glucosaminide substrate based chromogenic assay. Summed up: as §2

pEC50, pIC50: −log10 of the molar value. Activity calls are given as the source filed them. The calls are words filed in the database; no cut-off is given here.

T1 sequence (P06756 31-889 limits assumed): as the sequence (P06756 31-889 limits assumed) above
T1 sequence (P06756 891-1048 limits assumed): as the sequence (P06756 891-1048 limits assumed) above
T1 sequence (P18084 24-799 limits assumed): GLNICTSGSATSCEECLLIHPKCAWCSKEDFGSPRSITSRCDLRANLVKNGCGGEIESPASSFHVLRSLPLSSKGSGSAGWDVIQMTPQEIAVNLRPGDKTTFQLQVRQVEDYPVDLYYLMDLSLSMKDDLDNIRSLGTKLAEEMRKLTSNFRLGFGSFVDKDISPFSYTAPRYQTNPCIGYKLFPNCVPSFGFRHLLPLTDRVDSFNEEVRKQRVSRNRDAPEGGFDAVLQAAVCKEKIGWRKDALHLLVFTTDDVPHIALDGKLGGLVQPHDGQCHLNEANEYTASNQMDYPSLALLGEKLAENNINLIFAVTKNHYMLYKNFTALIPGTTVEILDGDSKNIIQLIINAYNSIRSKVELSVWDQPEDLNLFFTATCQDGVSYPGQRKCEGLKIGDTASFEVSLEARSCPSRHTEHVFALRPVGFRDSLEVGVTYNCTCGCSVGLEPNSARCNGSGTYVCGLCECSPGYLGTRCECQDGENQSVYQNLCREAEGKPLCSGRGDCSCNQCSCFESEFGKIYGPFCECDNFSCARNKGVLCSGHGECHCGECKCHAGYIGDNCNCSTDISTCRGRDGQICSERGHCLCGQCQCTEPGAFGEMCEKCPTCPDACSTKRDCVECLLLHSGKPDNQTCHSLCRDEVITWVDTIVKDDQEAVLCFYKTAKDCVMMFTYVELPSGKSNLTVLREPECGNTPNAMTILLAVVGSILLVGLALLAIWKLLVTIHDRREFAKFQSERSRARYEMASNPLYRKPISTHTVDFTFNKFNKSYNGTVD
T7 sequence (P05106 27-788 limits assumed): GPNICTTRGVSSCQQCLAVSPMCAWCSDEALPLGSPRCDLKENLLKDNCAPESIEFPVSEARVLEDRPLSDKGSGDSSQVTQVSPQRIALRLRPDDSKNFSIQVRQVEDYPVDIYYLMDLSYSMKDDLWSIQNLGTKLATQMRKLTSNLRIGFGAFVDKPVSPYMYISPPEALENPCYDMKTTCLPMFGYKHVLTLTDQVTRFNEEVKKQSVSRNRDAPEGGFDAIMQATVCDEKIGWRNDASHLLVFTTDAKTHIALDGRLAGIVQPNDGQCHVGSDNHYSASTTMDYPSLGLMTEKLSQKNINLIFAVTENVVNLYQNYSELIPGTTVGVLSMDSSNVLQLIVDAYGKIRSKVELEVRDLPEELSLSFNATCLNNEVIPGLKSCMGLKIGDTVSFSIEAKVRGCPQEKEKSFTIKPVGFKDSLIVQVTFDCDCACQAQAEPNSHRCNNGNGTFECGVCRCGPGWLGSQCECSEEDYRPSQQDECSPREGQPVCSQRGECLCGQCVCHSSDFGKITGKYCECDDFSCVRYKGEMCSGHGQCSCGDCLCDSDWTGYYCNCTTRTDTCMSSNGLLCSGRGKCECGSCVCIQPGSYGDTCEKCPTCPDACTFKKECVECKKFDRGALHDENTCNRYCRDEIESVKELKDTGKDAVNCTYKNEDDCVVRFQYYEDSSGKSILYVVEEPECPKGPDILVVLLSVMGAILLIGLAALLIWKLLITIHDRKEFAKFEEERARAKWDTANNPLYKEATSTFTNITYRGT
T7 sequence (P08514 32-887 limits assumed): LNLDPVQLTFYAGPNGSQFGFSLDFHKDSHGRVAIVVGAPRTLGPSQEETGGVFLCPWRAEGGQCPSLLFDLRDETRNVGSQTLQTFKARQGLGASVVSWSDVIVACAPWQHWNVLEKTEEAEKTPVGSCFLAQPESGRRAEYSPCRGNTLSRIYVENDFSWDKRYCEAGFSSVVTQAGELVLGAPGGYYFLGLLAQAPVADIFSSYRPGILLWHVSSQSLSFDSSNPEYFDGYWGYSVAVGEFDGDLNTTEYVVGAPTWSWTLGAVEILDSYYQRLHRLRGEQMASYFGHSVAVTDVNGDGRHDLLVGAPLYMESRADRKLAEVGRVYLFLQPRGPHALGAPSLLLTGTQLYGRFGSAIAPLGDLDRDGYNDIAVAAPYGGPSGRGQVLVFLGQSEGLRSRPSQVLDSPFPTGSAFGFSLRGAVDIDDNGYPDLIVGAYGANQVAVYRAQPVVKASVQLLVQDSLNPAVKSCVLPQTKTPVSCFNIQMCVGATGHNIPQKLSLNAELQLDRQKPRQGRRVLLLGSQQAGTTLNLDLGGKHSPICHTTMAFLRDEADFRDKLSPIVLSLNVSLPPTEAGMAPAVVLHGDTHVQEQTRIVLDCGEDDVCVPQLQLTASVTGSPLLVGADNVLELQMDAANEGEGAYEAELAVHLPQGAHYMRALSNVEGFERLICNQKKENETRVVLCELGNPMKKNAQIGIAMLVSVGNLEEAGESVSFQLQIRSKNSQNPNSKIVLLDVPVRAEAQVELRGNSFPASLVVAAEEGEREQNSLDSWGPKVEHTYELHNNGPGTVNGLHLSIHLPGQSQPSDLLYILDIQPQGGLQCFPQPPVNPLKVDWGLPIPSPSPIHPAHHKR
T7 sequence (P08514 891-1039 limits assumed): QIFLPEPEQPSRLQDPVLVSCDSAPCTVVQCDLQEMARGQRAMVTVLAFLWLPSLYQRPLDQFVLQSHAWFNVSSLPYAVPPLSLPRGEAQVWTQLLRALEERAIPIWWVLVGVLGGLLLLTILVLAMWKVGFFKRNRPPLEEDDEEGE

For `Cc1ccccc1NC(=O)N1C(=O)C[C@H]1C(=O)NCCC(=O)O`, the negative logarithm of the EC50 (pEC50) in data set [1], in [3], in data set [4], in [5], in [15] and in [19] was less than 5.30 throughout. Besides, the pIC50 in [2], in [6], in data set [8], in [10], in data set [11] and in data set [18] was less than 5.30 each time. Besides, the result in data set [7] and in data set [13] was Active. For the same compound, the Activity result in data set [9], in data set [12], in [14], in data set [16] and in data set [17] was “Non-Toxic” each time.
